This note sets out measurements from PubChem BioAssay AID463079 (The Scripps Research Institute Molecular Screening Center, 2010).

About 2,000 (0.61%) of roughly 330,000 compounds were called active. This is one part of a sample in which actives are shown more often than they occur.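 The calls were made as follows: active = inhibition above that plate's mean sample inhibition plus 3 SD (cut at about 26% in these data); inactive = the rest.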

This assay is described as follows: nonselective Gq signaling inhibition in CHO cells – cell-based, fluorescence, Fluo-8 calcium dye, counter-screen for OX1R antagonist project, primary screen (AID 463079).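 Also: 0% = ATP-challenged DMSO wells and 100% = DMSO wells without ATP.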 The settings on record: parental CHO-K1, ATP-induced calcium, Fluo-8 fluorescence; at 5.6 µM; hits give high values. Put shortly: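 Assay system – parental CHO cells · Reagent – ATP stimulus · Detection – intracellular calcium via Fluo-8 no-wash fluorescent dye · Evaluation – percent inhibition of ATP-evoked calcium rise, normalized to controls · Controls – ATP wells versus no-ATP DMSO wells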
In the case of `CSc1ccc(S(=O)(=O)NCC(=O)OCC(=O)NC2(C#N)CCCCC2)cc1[N+](=O)[O-]`, the inhibition is -8.63% (inactive).
In the case of `CN(C)c1ccc(C(CC(=O)O)C(=O)O)cc1` (configuration not stated) it was 26.3% (active).
In the case of `Cc1nc2ccc(NC(=S)N3CCC(C)CC3)cc2nc1C` it was -10.7% (inactive); in that of `C=C(Br)CN1CCN(CC(=C)Br)CC1`, 4.29% (inactive); in that of `CC1CCN(C(NC(=O)c2ccco2)C(=O)c2ccccc2)CC1` (configuration not stated), -6.97% (inactive).
In the case of `C[C@@H](NC(=O)OC(C)(C)C)c1nnc(S(=O)(=O)Cc2ccccc2)o1` it was 51.1% (active); in that of `CC(C)CC(CC(C)C)=NNC(=O)c1ccc(CSc2nncn2C)cc1`, -6.24% (inactive); in that of `CC(=O)c1c(C)[nH]c(C(=O)COC(=O)c2cccs2)c1C`, -6.37% (inactive).
In the case of `COc1ccc(C(=O)NC2CCCc3c2cnn3-c2cccc(C)c2C)c(OC)n1` (configuration not stated), the inhibition is 40.4% (active).
In the case of `COc1cc(NC(=O)CSc2nnc3ccc(-c4ccncc4)nn23)cc(OC)c1` it was -9.28% (inactive); in that of `O=C(CNC(=O)c1ccc(Br)o1)NCC1CCCO1` (configuration not stated), 4.99% (inactive).
Regarding `O=C(NCCc1ccc(C(F)(F)F)cc1)c1ccc2c(c1)OCO2`, the inhibition is 40.1% (active).
In the case of `Cc1n[nH]c(C)c1S(=O)(=O)N1CCCC(C(=O)NCC2COc3ccccc3O2)C1` (configuration not stated) it was -6.84% (inactive); in that of `Cc1ccc(S(=O)(=O)NC(C(=O)N2CCOCCOCCOCCOCC2)c2ccccc2)cc1` (configuration not stated), -9.77% (inactive); in that of `COCc1c(C(=O)OCC(=O)Nc2ccc(OC(F)F)cc2)oc2ccccc12`, -11.9% (inactive).
Turning to `COc1ccccc1C(=O)C(O)c1ccccc1OC` (configuration not stated), the inhibition was -2.08% (inactive).
In the case of `O=C(Cc1ccc(Cl)cc1)NC(=S)Nc1ccccc1O` it was 39% (active); in that of `Cc1ccc(N2CCN(S(=O)(=O)N(C)C)CC2)cc1Cl`, -18.3% (inactive).
To `CC(C)c1nnc(NC(=O)COC(=O)/C=C/c2ccc([N+](=O)[O-])cc2)s1` belongs -9.22% (inactive); to `CCCCCCCNC(=O)C1(CC2CC(c3cccc(Br)c3)=NO2)CCN(C(=O)c2cc(OCC)c(OCC)c(OCC)c2)CC1` (configuration not stated), -43.7% (inactive).
To `CC(OC(=O)/C=C/c1ccccc1)C(=O)Nc1ccc(C(N)=O)cc1` (configuration not stated) belongs -8.76% (inactive).
Regarding `COc1ccccc1Oc1ccc(S(=O)(=O)Nc2cccnc2)cc1`, the inhibition was 36.9% (active).
Take `CC[C@]1(O)C[C@@H]2CN(CCc3c([nH]c4ccccc34)[C@@](C(=O)OC)(c3cc4c(cc3OC)N(C)[C@H]3[C@@](O)(C(=O)OC)[C@H](OC(C)=O)[C@]5(CC)C=CCN6CC[C@]43[C@@H]65)C2)C1`: the inhibition was -20.6% (inactive).
For the molecule `CCOC(=O)C(Sc1ncc(C#N)c(N)n1)C(C)C` (configuration not stated), the inhibition is -2.34% (inactive).
To `CCC(=O)Nc1ccc(-c2ccc(N3CCCCC3)nn2)cc1` belongs -16% (inactive).
To `COc1cc(/C(=C/c2ccccc2)c2ccccc2)c2c(c1)oc1ccccc12` belongs -12.8% (inactive); to `CCc1cccc(NC(=S)N(CCN(C)C)C2CCN(C(C)C)CC2)c1`, 1.41% (inactive); to `CCOC(=O)N1CCN(C(=O)C2CCN(S(=O)(=O)c3cc(Cl)ccc3OCC)CC2)CC1`, -9.79% (inactive).
In the case of `COc1ccc(/C=C/C(=O)Nc2c(C)nn(C)c2C)cc1COc1ccc(Br)cc1` it was 13.3% (inactive); in that of `O=Cc1c(Cl)cccc1Cl`, -9.8% (inactive).
Turning to `O=[N+]([O-])/C=C/c1ccc2c(ccn2Cc2ccccc2)c1`, the inhibition was 42% (active).
To `CCCc1ccc(-c2csc(NC(=O)Cc3cccs3)n2)cc1` belongs -13.1% (inactive); to `Oc1cc(O)c2c(c1)OC(c1ccc(O)c(O)c1)C(O)C2` (configuration not stated), -0.43% (inactive); to `CCN1CCN(c2ccc(NC(=O)c3cnccn3)cc2)CC1`, -2.98% (inactive).
In the case of `CNS(=O)(=O)c1ccc(C(=O)NCC(=O)NCCc2ccc3c(c2)OCCO3)cc1` it was -17.8% (inactive); in that of `CCN1/C(=C/c2ccc3ccc(C)cc3[n+]2CC)Sc2ccccc21`, 80.2% (active); in that of `COc1ccc(CCNC(=O)COc2ccc3c(c2)OCO3)cc1`, -4.78% (inactive).
To `CCC(C(=O)OCC(=O)Nc1ccc(C(=O)Nc2ccc(OC)cc2)cc1)c1ccccc1` (configuration not stated) belongs 2.63% (inactive); to `Cc1occc(=O)c1OCc1ccc(F)cc1`, -7.75% (inactive).
For the molecule `CCCCCCCCCCOC(=O)Cn1c(COc2ccc(C)cc2)[n+](C)c2ccccc21`, the inhibition is 78.8% (active).
In the case of `CCOc1ccc(NS(=O)(=O)c2ccc(C)c(C(N)=O)c2)cc1` it was -5.42% (inactive).
In the case of `CC(NS(=O)(=O)c1ccccc1)c1n[nH]c(=S)n1-c1ccccc1` (configuration not stated) it was 9.34% (inactive).
